Source: PubChem
Hits are enriched below; roughly 2.6% of the tested compounds scored in any of these assays.
SKN-1 block – suppressors of acrylamide-induced Pgst-4::GFP reporter in worms, primary screen, SKN-1 inhibitor project, whole organism, uHTS, GFP/RFP fluorescence ratio, strain VP596; C. elegans VP596 Pgst-4::GFP/RFP ratio, 24 h; inhibition, % at 21.8 µM; hit rate 0.49% among 360,000; AID 624304, 2012;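 active = interference check ratio from 0.5 to 1.5 plus GFP to RFP signal ratio inhibition reaching or exceeding a fixed threshold, cut at about 30% in these data, passing the limit was not always enough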
GRK2 aptamer HTS – compounds blocking aptamer binding on GRK2 – biochemical, human GRK2, bead flow cytometry, HTS, primary screen; Beta-adrenergic receptor kinase 1 (Homo sapiens), P25098; FAM-aptamer displacement from GRK2; inhibition of aptamer binding, % at 10 µM; hit rate 0.59% among 330,000; AID 488847, 2010;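 active = inhibition of aptamer binding above 40%, roughly 3 SD of noise, on plates passing a quality check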;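 note: median bead fluorescence of bound FAM aptamer so fluorescent compounds give negative values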
Rin1 Abl inh – inhibitors of Rin1-Abl protein binding, primary screen, biochemical, TR-FRET; Tyrosine-protein kinase ABL1 (Homo sapiens) + Ras and Rab interactor 1 (Homo sapiens), …; inhibition, % at 7.35 µM; AID 588664, 2011; hit rate 0.4% among 360,000; in the data active = inhibition above about 5%, passing the limit was not always enough
Target sequence (P00519 whole entry, looked up): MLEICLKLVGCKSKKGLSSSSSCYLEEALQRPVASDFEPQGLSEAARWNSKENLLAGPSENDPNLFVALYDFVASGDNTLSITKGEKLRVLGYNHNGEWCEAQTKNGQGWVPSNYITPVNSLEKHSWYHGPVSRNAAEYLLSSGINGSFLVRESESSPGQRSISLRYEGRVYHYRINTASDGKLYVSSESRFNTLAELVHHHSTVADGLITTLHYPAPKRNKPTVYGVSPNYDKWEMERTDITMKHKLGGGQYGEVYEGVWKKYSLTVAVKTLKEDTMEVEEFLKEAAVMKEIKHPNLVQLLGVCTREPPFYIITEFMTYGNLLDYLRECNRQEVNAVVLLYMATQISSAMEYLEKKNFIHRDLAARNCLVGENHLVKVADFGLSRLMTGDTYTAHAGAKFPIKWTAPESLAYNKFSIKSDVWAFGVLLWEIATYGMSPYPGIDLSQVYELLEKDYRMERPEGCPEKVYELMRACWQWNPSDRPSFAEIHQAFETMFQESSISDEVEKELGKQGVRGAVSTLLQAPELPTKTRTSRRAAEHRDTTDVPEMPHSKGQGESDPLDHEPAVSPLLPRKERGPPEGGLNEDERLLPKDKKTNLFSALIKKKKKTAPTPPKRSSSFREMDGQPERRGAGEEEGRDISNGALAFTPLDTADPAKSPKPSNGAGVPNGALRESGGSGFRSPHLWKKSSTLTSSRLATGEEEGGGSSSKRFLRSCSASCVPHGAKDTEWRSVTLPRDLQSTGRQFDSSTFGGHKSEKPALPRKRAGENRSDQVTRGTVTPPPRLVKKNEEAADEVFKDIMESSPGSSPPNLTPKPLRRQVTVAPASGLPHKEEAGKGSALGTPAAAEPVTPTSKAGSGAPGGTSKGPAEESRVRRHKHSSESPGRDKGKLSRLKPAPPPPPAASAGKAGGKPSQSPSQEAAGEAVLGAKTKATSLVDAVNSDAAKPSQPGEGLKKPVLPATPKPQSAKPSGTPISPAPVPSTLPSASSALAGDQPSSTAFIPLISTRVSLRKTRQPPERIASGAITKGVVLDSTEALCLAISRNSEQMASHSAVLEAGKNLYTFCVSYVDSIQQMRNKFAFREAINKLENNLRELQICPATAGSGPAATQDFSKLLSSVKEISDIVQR
Target sequence (Q13671 whole entry, looked up): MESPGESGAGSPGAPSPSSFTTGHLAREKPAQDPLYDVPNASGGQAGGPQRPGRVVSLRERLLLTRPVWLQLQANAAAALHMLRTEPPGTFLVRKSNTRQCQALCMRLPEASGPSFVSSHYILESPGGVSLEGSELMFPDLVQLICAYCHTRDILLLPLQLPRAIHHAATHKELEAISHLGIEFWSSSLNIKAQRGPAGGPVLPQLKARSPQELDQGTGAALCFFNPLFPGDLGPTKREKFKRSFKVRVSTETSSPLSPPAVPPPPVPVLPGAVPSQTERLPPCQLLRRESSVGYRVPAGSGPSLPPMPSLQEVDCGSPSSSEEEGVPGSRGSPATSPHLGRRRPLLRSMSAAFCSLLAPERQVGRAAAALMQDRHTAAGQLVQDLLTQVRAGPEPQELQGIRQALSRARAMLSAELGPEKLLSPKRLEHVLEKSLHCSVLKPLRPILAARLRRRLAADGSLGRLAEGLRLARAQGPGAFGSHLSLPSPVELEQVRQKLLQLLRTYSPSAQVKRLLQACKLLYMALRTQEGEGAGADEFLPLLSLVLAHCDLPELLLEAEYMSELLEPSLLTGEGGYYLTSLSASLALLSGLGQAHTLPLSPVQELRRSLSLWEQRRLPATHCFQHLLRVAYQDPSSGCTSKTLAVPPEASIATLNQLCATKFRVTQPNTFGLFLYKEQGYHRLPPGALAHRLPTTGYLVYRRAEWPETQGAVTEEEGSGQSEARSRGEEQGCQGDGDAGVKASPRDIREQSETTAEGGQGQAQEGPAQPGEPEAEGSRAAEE
Myeloid diff MLP – induction of myeloid progenitor differentiation, primary screen, cell-based, flow cytometry, MLPCN library | hit rate 1% among 360,000 | calls only at 10 µM | ER-HoxA9 myeloid progenitors, lysozyme-GFP differentiation;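 active = normalized GFP-positive differentiation at or above the plate's own cutoff, the solvent-only control mean plus 3 SD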;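 note: cells exposed to compound for four days before flow analysis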
Rce1 inhib – yeast Rce1p protease inhibitors, primary screen, biochemical, fluorescence, cell-free homogeneous; yeast membranes, quenched prenylated peptide cleavage fluorescence; calls only; hit rate 0.27% among 290,000; AID 2563, 2010; CAAX prenyl protease 2 (Saccharomyces cerevisiae (strain ATCC 204508 / S288c)), Q03530;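 active = fall in fluorescence gain of 50% or more versus controls, with final raw signal at or below 3038400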;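 note: plate controls were neutral control wells for no effect and wells lacking membranes for full effect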
T cell modulator – modulators of CD8 T cell-vesicle binding, primary screen, mouse 2C CD8+ T cells, flow cytometry | 2C CD8+ T cell-vesicle binding; hits give low values | response (vesicle binding), % at 7 µM | hit rate 0.068% among 330,000;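 active = response, share of CD8 T cells binding vesicles, and their 90th percentile fluorescence all below set limits, cut at about 80% in these data, passing the limit was not always enough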;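 note: values below 100% mean blocked vesicle binding to the CD8+ T cells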
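Material: 2C TCR transgenic mouse naive CD8+ T cells, MACS-purified. Also added: QL9-charged Drosophila Ld/ICAM-1/B7-1 vesicles. Timing: binding 1.5 h at 37 °C. Measured by: high-throughput flow cytometry with anti-B7-1 and anti-CD8 staining. Read-out: percent CD8+ FL2 mean versus row control. Controls: Unloaded micro-vesicles (low), QL9 vesicles with 0.7% DMSO (high).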
Rin1 Abl conf – Rin1-Abl binding inhibitor retest, confirmation, biochemical, TR-FRET; shares compounds with Rin1 Abl inh; purified proteins; inhibition, % at 7.35 µM; hit rate 49% among 1,300; AID 602124, 2011
GFP quench – GFP fluorescence inhibitors and quenchers, artefact control for Rin1-Abl interaction inhibitor project, biochemical; hit rate 8.5% among 1,300; shares compounds with Rin1 Abl inh; inhibition, % at 6.75 µM; inhibitors/quenchers counterscreen;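 note: ABL1-eGFP fusion protein alone without its partner RIN1-SBP; 0% = protein with vehicle and 100% = wells lacking protein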
GFP quench dose – GFP fluorescence inhibitors and quenchers, dose response, artefact control for Rin1-Abl interaction inhibitor project, biochemical; 230 tested, under 10 active; GFP fluorescence interference/quenching counterscreen; shares compounds with Rin1 Abl inh; AID 602182, 2012; IC50, µM; call rule not given here;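 note: ABL1-eGFP fusion protein alone without its RIN1 binding partner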
Starred values were filed as active, the others as inactive; i = inactive; ? = inconclusive; . = not tested or not shown; + = active, no number. Cut-off read from the data, not from the text of the source, unless noted: active = inhibition above about 6.5%; inactive = the rest.

SMILES	SKN-1 block	GRK2 aptamer HTS	Rin1 Abl inh	Myeloid diff MLP	Rce1 inhib	T cell modulator	Rin1 Abl conf	GFP quench	others
C=CCNc1ncnc2c1ncn2[C@H]1CN(Cc2ccc(-c3ccccc3)cc2)C[C@@H](CO)O1	5	.	19*	i	.	.	17*	0	GFP quench dose=>68
COCCCNC(=O)C(Cc1ccccc1)NS(=O)(=O)c1ccc2c(c1)c(=O)n(C)c(=O)n2C (centres undefined)	-1	1	2	i	i	209	.	.
CC(=O)Nc1ccc(NC(=O)C(C)OC(=O)CSCc2cccc(Cl)c2)cc1 (centres undefined)	12	0	2	i	i	357	.	.
CC(C)(C)OC(=O)N1CCC(C(=O)Nc2ccc(C(=O)N3CCCCC3)cc2)CC1	-1	.	25*	i	.	.	17*	0	GFP quench dose=>68
O=C1N(c2ccccc2C(F)(F)F)O[C@]1(c1ccccc1)C1CCCCC1	-10	5	1	i	.	248	.	.
Cc1ccnc(N2CCC(C(=O)NCc3ccc4c(c3)OCO4)CC2)n1	2	0	-1	i	i	420	.	.
Cc1ccc(NC(=O)CNC(=O)c2cccs2)nc1	8	0	2	i	i	246	.	.
CCn1c(SCC(=O)Nc2nccs2)nnc1-c1cc2cccc(OC)c2o1	5	.	1	i	.	.	.	.
CN(C)c1ccc(C=c2c3cc([N+](=O)[O-])ccc3n3c2cc(-c2ccccc2)[n+]3C)cc1	21	.	37*	?	.	.	4	35*
CC(=O)NC(c1ccc(C)cc1)c1cc(Cl)c2cccnc2c1O (centres undefined)	0	2	7.0*	.	i	203	6	2
Nc1c(C(=O)NCc2ccc3c(c2)OCO3)nnn1Cc1cccc(F)c1	-5	1	8.4*	i	i	410	10*	-2
Cc1cc(OC(C)C(=O)NC2CC(C)(C)NC(C)(C)C2)c2c(C)c(C)c(=O)oc2c1 (centres undefined)	-8	.	-6	i	.	.	.	.
COc1ccc(CC(=O)NNC(=O)c2nn(Cc3ccccc3)c(=O)c3ccccc23)cc1OC	-7	1	-5	i	i	139	.	.
Oc1c(CNc2ccccc2)cc(COCc2ccccc2)c2cccnc12	-4	1	-2	i	.	496	.	.
CCn1c(C)nc2cc(C(=O)N/N=C/c3ccc(O)c(O)c3O)ccc21	12	.	45*	i	i	.	53*	23*
CCN(CC)C(=O)C(c1ccccc1)S(=O)(=O)N1CCOCC1 (centres undefined)	-3	.	0	i	.	.	.	.
CCOC(=O)N(C)c1c(CC)nc2c(OCc3ccc(F)cc3)cccn12	19	.	-6	i	.	.	.	.
C=CCOC(=O)N1CCC2CC1c1c(-c3ccc(C(F)(F)F)cc3)cccc12 (centres undefined)	-1	.	0	i	.	.	.	.
C[C@H](CO)N1C[C@H](C)[C@@H](CN(C)Cc2ccc(Cl)c(Cl)c2)Oc2c(NC(=O)c3ccncc3)cccc2C1=O	3	1	13*	i	.	72	8.7*	1
Cc1cc2c(N)cccc2nn1	33	1	12*	i	i	972	-7	1
Cn1c(=O)oc2cc(S(=O)(=O)N3CCCC(C(=O)NCc4ccc5c(c4)OCO5)C3)ccc21 (centres undefined)	-11	0	1	i	.	356	.	.
OC(CNC1CCCC1)COc1ccccc1Br (centres undefined)	8	0	1	i	i	201	.	.
COc1cccc(Cn2nnc(C(=O)NCc3ccc4c(c3)OCO4)c2N)c1	4	1	9.1*	i	i	467	7.3*	-1
CC(/C=N/n1c(-c2ccco2)n[nH]c1=S)=C\c1ccccc1	-2	0	7.4*	i	i	288	-1	0
CC1(c2nnc(-c3ccncc3)o2)CC(c2c(Cl)cccc2Cl)=NO1 (centres undefined)	-11	0	38*	i	i	640	27*	0
SMILES	SKN-1 block	GRK2 aptamer HTS	Rin1 Abl inh	Myeloid diff MLP	Rce1 inhib	T cell modulator	Rin1 Abl conf	GFP quench	others
COc1ccc(NCc2nnc(SCC(=O)Nc3ccc(OC)cc3OC)o2)cc1	-9	4	3	i	i	277	.	.
O=C(Cc1ccc(NC2=NC3CS(=O)(=O)CC3S2)cc1)NCc1ccccc1Cl (centres undefined)	-8	1	16*	?	i	462	16*	0
COc1cc2nc(Nc3ccc(F)cc3)nc(N)c2cc1OC	-5	0	14*	i	i	282	16*	0
O=C(O)CSCc1cn2cc(Cl)ccc2n1	1	2	-1	i	i	495	.	.
COC(=O)c1cc(O)cc(OC)c1Oc1cc(C)cc(O)c1C(=O)O	23	24	20*	i	.	186	21*	4	GFP quench dose=>68
O=C1OC(Nc2ccc(F)c([N+](=O)[O-])c2)c2ccccc21 (centres undefined)	-1	1	-2	i	i	263	.	.
COc1cccc(/C=C/C(=O)NCc2cn3cc(Cl)ccc3n2)c1	-14	0	5.2*	i	i	359	2	-1
Cc1oc2nc(SCCCC(=O)NCCO)nc(N)c2c1C	6	2	36*	i	i	146	42*	1	GFP quench dose=>68
